From PubChem BioAssay
HCV NS3 hel inh: inhibitors of Hepatitis C virus NS3 helicase; NS3 helicase DNA unwinding, Cy5 molecular beacon fluorescence; 290,000 tested, 0.56% active; inhibition, % at 10.9 µM;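 active = inhibition above the mean of all tested compounds plus 3 SD, set per campaign, cut at about 35% in these data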
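System: NS3 helicase fragment of HCV / Schedule: 1 h at 25 °C / Control set: DMSO alone as 0% and 110 µM thioflavine S as 100% / Reagent: Cy5/quencher beacon DNA duplex and ATP to start / Technique: Cy5 fluorescence / Replication: singlicate / Evaluation: % inhibition of end-to-start signal ratio versus controls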
FID counter: counter-screen for HCV NS3 helicase inhibitors: DNA intercalator displacement; DNA fluorescent intercalator displacement, fluorescence; inhibition, % at 7.9 µM; 290,000 tested, 0.17% active; in the data active = inhibition above about 37%;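 also: higher means more ethidium bromide displaced from hairpin DNA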
eIF4H FP inh: inhibitors of RNA binding by human eIF4H; Q15056; eIF4H fluorescence polarization binding assay; inhibition, % at 35 µM; 290,000 tested, 0.94% active;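 also: calls also rest on retests at 20 µM and on dose response follow-up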
PABP FP inh: blocks human PABP binding to poly(A) RNA | fluorescence polarization | P11940 | AID 2014 | 290,000 tested, 1% active | inhibition, % at 35 µM;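 also: calls also rest on retests at 20 µM and on dose response follow-up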
HCV core dimer: blocks dimerization of HCV core protein; TR-FRET GST/Flag-core106 dimerization, 1536-well; inhibition, % at 5 µM; 300,000 tested, 0.33% active;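 active = inhibition above the mean of all tested compounds plus 3 SD, set per screening campaign, cut at about 45% in these data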
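Assay system: tagged HCV core106 pair (GST and Flag); medium: KF-containing HEPES buffer, pH 7.45, DTT, CHAPS, BSA; also added: Eu donor and XL665 acceptor anti-tag antibodies; dosing: 5 µM single dose; timing: compound-protein-antibody incubation 4 h at 22.5 °C; signal: TR-FRET 671 and 617 nm emission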
PABP1 MLLE inh: blocks PAM2 peptide binding to the PABP1 MLLE domain. AID 588489. GST-MLLE / FITC-PAM2 fluorescence polarization. inhibition, % at 20 µM. 360,000 tested, 0.36% active; in the data active = inhibition above about 35%, passing the limit was not always enough
Each line names hits and unclear results; the compound was inactive in the other large screens. A selection: hits, their analogues and other compounds. The true share with any hit is near 2%. Unless noted, no rule for the calls is given here.

Cc1cc(C)nc(SCC(=O)Nc2ccccc2[N+](=O)[O-])n1	none
CCS(=O)(=O)C1=NN2C(=N)/C(=C\c3ccc(OC(=O)c4ccco4)c(Br)c3)C(=O)N=C2S1	none (no result: PABP1 MLLE inh)
O=C(O)CSc1ncnc2sc3c(c12)CCCC3	none
CC(C)C(NC(=O)OCc1ccccc1)C(=O)OCC(=O)NCc1ccco1 (stereo unspecified)	HCV core dimer 75
CC1CCN(C(=O)CSc2nncn2-c2ccccn2)CC1	PABP1 MLLE inh 38.8
CN(C)c1cc(NC(=O)CN2CCCC2)c2ccccc2n1	FID counter 55
COCCN1C(=O)CCC1(C)C(=O)Nc1ccc2c(c1)OCCO2 (stereo unspecified)	none (no result: HCV NS3 hel inh, FID counter, eIF4H FP inh, PABP FP inh, HCV core dimer)
O=c1cc(-c2ccc(O)cc2)oc2c(O)c(O)c(O)c(O)c12	eIF4H FP inh 90.6, PABP FP inh 82.8
Cc1ccccc1C(=O)NC(=S)Nc1ccc(Cc2ccncc2)cc1	none
O=C(O)Cc1n[nH]c(=O)c2ccccc12	eIF4H FP inh 1.1
O=C(CSc1ccsc1[N+](=O)[O-])N1CCN(c2ccc(Cl)cc2)CC1	eIF4H FP inh 77, PABP FP inh active, HCV core dimer 67
C=CCN1C(=O)/C(=C/c2ccc(O)cc2)S/C1=N/c1nccs1	none
C=CCSc1nc2c(c(=O)[nH]c(=O)n2C)n1C(C)C	PABP1 MLLE inh 41
COc1ccc(C=NCCc2ccc(OC)c(OC)c2)cc1OC	none (no result: HCV NS3 hel inh, FID counter, eIF4H FP inh, PABP FP inh, HCV core dimer)
COc1cc(C(=O)OCC(=O)NCc2ccco2)cc(OC)c1OC	none
CCCCn1c(N)c(N(CC(C)C)C(=O)CCCc2nc3ccccc3s2)c(=O)[nH]c1=O	none (no result: HCV NS3 hel inh, FID counter, eIF4H FP inh, PABP FP inh)
Cc1cc(C)n(CCNC(=O)c2ccco2)n1	none
Cc1cccc(C)c1NC(=S)Nc1ccc(F)cc1	PABP1 MLLE inh 44
N#CC1=C(N)C2=CCCC[C@H]2[C@H](c2ccccc2)C1(C#N)C#N	eIF4H FP inh 89, PABP FP inh active
Cc1cc(C)c(CC(=O)c2ccccc2)c(C)c1	none (no result: HCV NS3 hel inh, FID counter, eIF4H FP inh, PABP FP inh, HCV core dimer)
CCOC(=O)c1cnc2ccc(Cl)cc2c1NCCN(C)C	eIF4H FP inh inconclusive, PABP1 MLLE inh 42
CCCOc1cccc(C(=O)NC(=S)Nc2ccccc2)c1	none
COc1cc(CNc2nc3ccccc3n2Cc2ccccc2)ccc1O	none (no result: HCV NS3 hel inh, FID counter, eIF4H FP inh, PABP FP inh, HCV core dimer)
Cc1cccc(S(=O)(=O)N2CN(Cc3ccco3)c3nc4ccccc4nc32)c1	eIF4H FP inh 53.9, PABP FP inh 19.6
COc1ccccc1N1CCN(CCS(=O)(=O)c2cc(Cl)ccc2Cl)CC1	none (no result: HCV NS3 hel inh, FID counter, eIF4H FP inh, PABP FP inh, HCV core dimer)
CCOC(=O)C1=C(C)NC(=O)NC1c1ccco1 (stereo unspecified)	none
CC(OC(=O)CSc1ccc([N+](=O)[O-])cc1)C(=O)NC1CC1 (stereo unspecified)	PABP1 MLLE inh 41.6 (no result: HCV NS3 hel inh, FID counter, eIF4H FP inh, PABP FP inh, HCV core dimer)
Cc1n(-c2ccccc2)c2ccc(Cl)cc2[n+]1CCO	PABP FP inh 63.6
Cc1onc(-c2ccccc2)c1C(=O)N/N=C/c1ccc([N+](=O)[O-])s1	eIF4H FP inh 58, PABP FP inh active
[O-]/[N+](=C\C=C\c1ccccc1)c1ccccc1	eIF4H FP inh 1.1, PABP FP inh 52.0
Cc1sc(NC(=S)Nc2ccc(F)cc2)c(C(N)=O)c1C	PABP1 MLLE inh 35
COCCCNC(=O)CSc1ccsc1[N+](=O)[O-]	none
c1cc2c3c(cccc3c1)NC(c1ccc3c(c1)OCO3)N2	none
N#C/C(=C\c1c(N2CCC(C(N)=O)CC2)nc2ccccn2c1=O)C(=O)NCc1ccco1	eIF4H FP inh 62, PABP FP inh active
Cc1cccc(NC(=S)NC(=O)c2cccs2)n1	PABP1 MLLE inh 41
CCC1=NN2C(=N)/C(=C\c3cccn3-c3ccc(C)c(C)c3)C(=O)N=C2S1	none
Cc1ccc(S(=O)(=O)NC(=O)C2(C)CCN2C(=O)COc2ccc(Cl)cc2)nc1 (stereo unspecified)	none (no result: HCV NS3 hel inh, FID counter, eIF4H FP inh, PABP FP inh, HCV core dimer)
Oc1ccc(/C=N/n2cc(-c3ccccc3)[nH]c2=S)cc1	PABP1 MLLE inh 43.5
CN(c1ccccc1)S(=O)(=O)c1cccc(C(=O)OCC(=O)NCCCN2CCCC2=O)c1	PABP FP inh 64
Cc1nnc(SCC(=O)NC(=O)NCc2ccco2)n1Cc1ccccc1	HCV core dimer 62.4
CC(=O)Nc1ccc(S(=O)(=O)NC(C)C(=O)NC(C)c2ccccc2)cc1 (stereo unspecified)	PABP1 MLLE inh 49
Cc1ccc(NC2CCCN(C(=O)c3ccoc3C)C2)cc1C (stereo unspecified)	none (no result: HCV core dimer)
O=C(NC1CCCC1)C(c1cccs1)N(CC1CCCO1)C(=O)Cc1cccs1 (stereo unspecified)	none
C#CCOCCOCCOCCNc1nc(N2CCN(C(=O)[C@H]([C@@H](C)CC)n3cc([C@@H](N)CO)nn3)CC2)nc(N2CCN(C(=O)[C@H](Cc3ccc(O)cc3)n3cc([C@@H](N)CC(C)C)nn3)CC2)n1	FID counter 41.1
Cc1[nH]c2ccccc2c1/C=C(\C#N)C(=O)NC(C)c1ccccc1 (stereo unspecified)	PABP FP inh 57
CC(CCCCCCCCC(=O)O)N(CCO)C(=O)OC(C)(C)C (stereo unspecified)	none (no result: HCV NS3 hel inh, FID counter, eIF4H FP inh, PABP FP inh, HCV core dimer)
CS(=O)(=O)Nc1ccc2c(c1)[C@H]1C[C@H](CC(=O)NCc3cccc(F)c3)O[C@@H](CO)[C@H]1O2	none (no result: HCV NS3 hel inh, FID counter, eIF4H FP inh, PABP FP inh, HCV core dimer)
CC[C@@]1(O)C(=O)OCc2c1cc1n(c2=O)Cc2cc3c(N)cccc3nc2-1	eIF4H FP inh 92, PABP FP inh 29 (no result: HCV NS3 hel inh, FID counter)
CCOc1ccc(NCc2cccn2-c2nnc(N3CCC(C(=O)NCCCN4CCCCC4C)CC3)s2)cc1 (stereo unspecified)	none
O=C(COC(=O)c1cncc(Br)c1)NCc1ccco1	eIF4H FP inh 97, PABP FP inh 50
COc1cccc(=O)c2c(C)n(-c3cc(C)cc(C)c3)c(C)c12	none
COc1cc(NCCCn2ccc(NC(=O)OCc3ccccc3)nc2=O)cc(OC)c1OC	none (no result: HCV NS3 hel inh, FID counter, eIF4H FP inh, PABP FP inh, HCV core dimer)
Cc1n[nH]c(=O)c2c(NC(=O)CSc3c(Cl)cccc3Cl)oc(C)c12	PABP1 MLLE inh 43 (no result: HCV NS3 hel inh, FID counter, eIF4H FP inh, PABP FP inh)
O=C(Nc1nnc(C2CC2)s1)C1Cc2ccccc2CN1C(=O)c1ccco1 (stereo unspecified)	HCV core dimer 54.3
NS(=O)(=O)c1ccc(NC(=O)C2(c3ccccc3)CCCC2)cc1	eIF4H FP inh inconclusive, PABP FP inh 94
CCc1c(O)nc(SCC(=O)Nc2ccccc2)n(-c2ccccc2C)c1=O	none (no result: HCV NS3 hel inh, FID counter, eIF4H FP inh, PABP FP inh, HCV core dimer)
COc1ccc(C2NC3=C(CCC3)C3(C#N)C4(N=C(N)C23C#N)OCCO4)cc1 (stereo unspecified)	eIF4H FP inh 72, PABP FP inh 64
CCN1CCC(NCCc2ccc(F)cc2)CC1	none
COc1ccc(C2C(C(=O)c3ccc(C)o3)=C(O)C(=O)N2Cc2ccco2)cc1OC (stereo unspecified)	none
Cc1c(C(=O)O)cccc1-c1ccc(/C=N/n2cnnc2)o1	eIF4H FP inh 53, PABP FP inh 43
Cc1cccc(C)c1NC(=O)C(c1ccccc1)N(C)CCc1ccccc1 (stereo unspecified)	none (no result: HCV NS3 hel inh, FID counter, eIF4H FP inh, PABP FP inh, HCV core dimer)
O=C(CSc1nc2ccccc2c(=O)n1CC1CCCO1)NCCc1ccccc1 (stereo unspecified)	none
